Data reported in publication PMC4002067 (Journal of Medicinal Chemistry, 2014).
Each block holds one compound with its values, some of them ahead of it.

What was measured:
[1] = biological target: T1, SIRT1 (Homo sapiens, UniProt Q96EB6); assay: SIRT-Glo enzyme inhibition assay, SIRT1; type: biochemical; settings: for selectivity for SIRT1 (over SIRT2): from IC50 values
T1 sequence (Q96EB6 1-747): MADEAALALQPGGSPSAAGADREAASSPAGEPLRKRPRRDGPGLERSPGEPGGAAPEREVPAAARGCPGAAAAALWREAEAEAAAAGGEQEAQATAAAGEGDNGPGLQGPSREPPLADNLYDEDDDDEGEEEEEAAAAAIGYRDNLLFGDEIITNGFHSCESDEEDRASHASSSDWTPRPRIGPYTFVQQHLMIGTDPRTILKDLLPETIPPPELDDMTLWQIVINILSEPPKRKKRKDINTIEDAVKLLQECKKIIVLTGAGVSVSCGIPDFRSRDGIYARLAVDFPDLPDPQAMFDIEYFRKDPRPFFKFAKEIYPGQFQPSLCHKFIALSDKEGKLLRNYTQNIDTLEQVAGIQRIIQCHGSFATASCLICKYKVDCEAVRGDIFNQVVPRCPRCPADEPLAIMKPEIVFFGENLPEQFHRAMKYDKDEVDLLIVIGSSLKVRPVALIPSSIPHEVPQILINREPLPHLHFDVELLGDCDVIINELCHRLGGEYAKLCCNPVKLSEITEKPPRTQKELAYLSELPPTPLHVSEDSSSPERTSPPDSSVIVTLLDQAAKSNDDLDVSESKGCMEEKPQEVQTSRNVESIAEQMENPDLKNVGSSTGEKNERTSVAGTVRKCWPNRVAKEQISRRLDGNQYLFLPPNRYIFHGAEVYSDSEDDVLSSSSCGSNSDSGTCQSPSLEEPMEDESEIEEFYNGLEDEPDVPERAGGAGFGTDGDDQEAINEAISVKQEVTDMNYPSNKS

[2] = biological target: T2, SIRT2 (Homo sapiens, UniProt Q8IXJ6); assay: SIRT-Glo enzyme inhibition assay, SIRT2; type: biochemical; settings: 50 μM compound
T2 sequence (Q8IXJ6 1-389): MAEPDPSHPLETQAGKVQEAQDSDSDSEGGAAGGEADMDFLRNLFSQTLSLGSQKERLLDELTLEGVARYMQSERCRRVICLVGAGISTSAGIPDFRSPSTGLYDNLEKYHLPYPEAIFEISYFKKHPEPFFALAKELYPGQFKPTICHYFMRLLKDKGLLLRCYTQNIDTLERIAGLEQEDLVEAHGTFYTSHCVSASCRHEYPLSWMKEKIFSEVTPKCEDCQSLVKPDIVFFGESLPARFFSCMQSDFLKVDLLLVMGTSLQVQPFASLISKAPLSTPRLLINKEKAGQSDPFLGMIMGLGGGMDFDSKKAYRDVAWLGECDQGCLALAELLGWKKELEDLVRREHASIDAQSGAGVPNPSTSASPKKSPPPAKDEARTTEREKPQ

[3] = biological target: T3, SIRT3 (Homo sapiens, UniProt Q9NTG7); assay: SIRT-Glo enzyme inhibition assay, SIRT3; type: biochemical; settings: 50 μM compound
T3 sequence (Q9NTG7 1-399): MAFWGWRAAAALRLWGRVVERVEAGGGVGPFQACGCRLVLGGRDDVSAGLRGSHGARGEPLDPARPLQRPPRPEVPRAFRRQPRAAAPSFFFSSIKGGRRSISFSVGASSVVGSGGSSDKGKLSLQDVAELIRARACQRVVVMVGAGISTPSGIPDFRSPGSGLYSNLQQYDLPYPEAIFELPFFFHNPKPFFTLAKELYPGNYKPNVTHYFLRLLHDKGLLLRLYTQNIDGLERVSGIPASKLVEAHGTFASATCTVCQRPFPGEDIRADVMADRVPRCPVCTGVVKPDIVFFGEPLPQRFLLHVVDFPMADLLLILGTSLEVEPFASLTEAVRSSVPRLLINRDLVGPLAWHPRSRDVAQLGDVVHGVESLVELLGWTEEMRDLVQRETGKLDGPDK

[4] = drawback stated in the introduction; cited from earlier work
[5] = test system: lymphoma and epithelial cancer cell lines; assay: Cytotoxicity across lymphoma and epithelial cancer cell lines; type: cell-based; settings: 72 h, read-out: cytotoxicity IC50 range
Procedure, shortened: (§1)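 Cells grown under standard conditions and treated in 96-well format with test compound in DMSO (final DMSO 0.25%) or DMSO control for 72 h. Viability was read as luminescence with CellTiterGlo. Assays were run in triplicate, and values are averages of two independent experiments.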

[6] = Cytotoxicity in nontransformed B-cell lines; type: cell-based; settings: human, nontransformed EBV-immortalized B-cell lines B1 and B2
Procedure, shortened: as §1

[7] = test system: SIRT2-mediated deacetylation of α-tubulin in NCI-H460 cells; assay: α-tubulin acetylation by Western blot; type: cell-based, human; settings: 4 h treatment
[8] = biological target: T1, SIRT1; assay: Saturation transfer difference; type: binding; settings: 1.5 μM SIRT1, 200 μM compound, naphthalene numbering

- SIRT1 (% inh) ([1]; 50 μM compound): 27%
- SIRT2 (% inh) [2]: 24%
- SIRT3 (% inh) [3]: 32%
Compound: 4-[(2-Chloro-6-hydroxy-4-methylquinolin-5-yl)methyl]-5-(4-methylphenyl)-2,3-dihydro-1H-pyrazol-3-one [compound 22]

Compound: O=c1[nH]c(=S)[nH]c(-c2ccccc2)c1Cc1c(O)ccc2ccccc12 [compound 1, 5-[(2-hydroxy-1-naphthyl)methyl]-6-phenyl-2-thioxo-2,3-dihydro-4(1H)-pyrimidinone]
- solubility [4]: poor solubility

- selectivity for SIRT1 (over SIRT2) [1]: greater than 5 fold
Compound: Cc1ccc(-c2[nH][nH]c(=O)c2Cc2c(O)ccc3cc(Br)ccc23)cc1 [compound 14, 4-[(6-Bromo-2-hydroxynaphthalen-1-yl)methyl]-5-(4-methylphenyl)-2,3-dihydro-1H-pyrazol-3-one]

- selectivity for SIRT1 (over SIRT2) [1]: 7.8 fold
Compound: Cc1ccc(-c2[nH]oc(=O)c2Cc2c(O)ccc3cc(Br)ccc23)cc1 [compound 24, 4-[(6-Bromo-2-hydroxynaphthalen-1-yl)methyl]-3-(4-methylphenyl)-2,5-dihydro-1,2-oxazol-5-one]
- IC50 [5]: 3 to 7 µM
- IC50 at 72 h [6]: 22 to 28 µM
- α-tubulin acetylation [7]: rapid and robust dose-dependent increase in α-tubulin acetylation

- relative STD signal intensity, C-7 proton [8]: 100%
Compound: Cc1ccc(-c2[nH][nH]c(=O)c2Cc2c(O)ccc3nc(Cl)ccc23)cc1 [compound 20, 4-[(2-Chloro-6-hydroxyquinolin-5-yl)methyl]-5-(4-methylphenyl)-2,3-dihydro-1H-pyrazol-3-one]

- selectivity for SIRT1 (over SIRT2) [1]: > 3 fold
Compound: CC(C)c1ccc(-c2[nH][nH]c(=O)c2Cc2c(O)ccc3nc(Cl)ccc23)cc1 [compound 23, 4-[(2-Chloro-6-hydroxyquinolin-5-yl)methyl]-5-[4-(propan-2-yl)phenyl]-2,3-dihydro-1H-pyrazol-3-one]
